Results as given in the array DNA melting data of Ke et al. (doi:10.1101/2024.01.08.574731).

Legend:
[1] = folding enthalpy; higher = less favourable; fluorescence melt of hairpins on a sequencing array, two-state fit; conditions: sodium 0.088 M
Summary of the method: (§1)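 Melting temperature and folding enthalpy were obtained by bootstrapped two-state fitting. Fits used Cy3 fluorescence of library hairpins with annealed Cy3 and quencher oligos on a sequenced MiSeq flow cell, imaged in 50 mM Na-HEPES pH 8.0, 25 mM NaCl in 2.5 °C steps up to 60 °C and normalised to pre-quench Cy3 and control constructs. Four replicates were combined by inverse-variance weighting, and fitted temperatures were raised by 9.35 °C to match UV melts.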

[2] = melting temperature; fluorescence melt of hairpins on a sequencing array, two-state fit, raised by 9.35 °C to match UV melts; conditions: sodium 0.088 M
Summary of the method: as §1

Sequence	folding enthalpy [1] [kcal/mol]	Tm [2] [°C]
GTAACAGCGAAAGCTTAC (((..(((....))))))	-10.8	28.6
GATCGAGCTCTCGATC ((((((....))))))	-39.1	55.2
GATCTAAGACTAGATC ((((((....))))))	-19.9	34.3
GCGTTAGAAATAACGC ((((((....))))))	-37.8	57.6
GTCGGCGAAAGCCGAGAC ((((((....)))..)))	-7.78	55.6
GTGGGCGAAAGCCACCAC ((((((....)))..)))	-12.7	47.2
GCGTTTACACGC ((((....))))	-23.2	54.3
ATATCGAAAGATAT (((((....)))))	-15.8	42.2
GTTCACGAAAGTGGAAAC ((((((....)))..)))	-13.4	30.9
GAGTGTGGAAACACACTC (((((((....)))))))	-36.1	66
GCGGGGACCCGC ((((....))))	-26.3	68.3
CGAGCGGAAACGCTGTCG ((((((....)))..)))	-11.2	43
GTCTTTGGAAACAAAGAC (((((((....)))))))	-42.3	56.5
GCGCTCCGAAAGGAACGC (((.(((....))).)))	-46.8	65
GAGCAGGGAAACCTGTTC ((.((((....)))).))	-24.1	46
GCGGGGCGAAAGCGGCGC (((..((....))..)))	-34.7	66.8
GCGCACGGAAACGCGCAC (.((.((....)).)).)	-13.7	52.4
GATCGCCTAGCGATC ((((((...))))))	-30.6	68.6
GACAACGAAAGTTTTGTC ((((((....)))..)))	-24.7	31.8
GCTCGGCGAAAGCCTTGC ((..(((....)))..))	-11.4	50.2
GGGCGACGAAAGTCTCCC (((.(((....))).)))	-43.2	53.6
TTCGGGAAACCGAA (((((....)))))	-18.8	46.7
GCTACCGGAAACGGCAAC (.(.(((....))).).)	-8.04	18.5

Sequence	folding enthalpy [1] [kcal/mol]	Tm [2] [°C]
GTTTTAGCGAAAGCTAAC (((..(((....))))))	-13.2	33
GGTTCGGGAAACCGAGCC ((.((((....)))).))	-40.4	58.3
GCACTCGAAAGAGGGTGC ((((((....)))..)))	-31.5	50.8
GCCCAGCGAAAGCTGCGC ((.((((....)))).))	-17.1	59
GGTTTTGGAAACAGAACC ((((.((....)).))))	-36.7	42.1
GATAGGGGAAACCCTATC (((((((....)))))))	-42	54.9
GATGTGCGAAAGCATATC (((.(((....))).)))	-32.6	54.2
GTCAATCGAAAGATAGAC (((.(((....))).)))	-28.2	43.5
GGTGAACGAAAGTTTACC (((.(((....))).)))	-45.2	51.8
GTCGATGGAAACATCGAC (((((((....)))))))	-44.8	67.3
GGGCACGGAAACGTACCC (((.(((....))).)))	-40.1	51.4
GTTAACGAAAGTTAAAAC ((((((....)))..)))	-9.6	30.2
GCACCTCGAAAGAGTGC (((.(((....))))))	-46.4	53.3
GATCTCACGTGAGATC ((((((....))))))	-54.2	55.1
GCTAGACGAAAGTCGAGC (((.(((....))).)))	-32.9	60.2
GCAGACGAAAGTCCATGC ((((((....)))..)))	-16.5	35.3
GGTAGCGAAAGCTAGACC ((((((....)))..)))	-14.3	40.1
ACCAAGAAATTGGT (((((....)))))	-13.7	37.5
GTCTATCGAAAGATGGAC (((.(((....))).)))	-30.9	51.7
GCTGACGGAAACATCAGC (((((.(....).)))))	-35.1	44.3
GGGAAGGGAAACCCTCCC ((((.((....)).))))	-28.1	46.8
GGCTCCGAAAGGATGGCC ((((((....)))..)))	-30.9	52.3
GTGTTCGAAAGAACCAC ((((((....))).)))	-13.3	43.5

Sequence	folding enthalpy [1] [kcal/mol]	Tm [2] [°C]
GTAGGAGGAAACTCCTGC (.(((((....))))).)	-22.3	46.8
GAATAGGGAAACCTGTTC (((.(((....))).)))	-30.6	38.2
GCTCACGGAAACGTGAAC (.(((((....))))).)	-13	42.3
GGCATCGGAAACGATACC ((.((((....)))).))	-27.1	45.6
GCCCGCGGAAACGCAGGC (((.(((....))).)))	-32.4	62.4
GCAACAGGAAACTATTGC ((((.((....)).))))	-19.2	31.8
GCGTGCGAAAGCACCGC ((((((....))).)))	-13.8	67.2
GACGGCGGAAACGTCGTC ((((.((....)).))))	-52.8	61.1
GCGCGGTCGAAAGACCGC (((..(((....))))))	-5.31	67
GAAAAGGGAAACCCTTTC ((((.((....)).))))	-17	32.6
GATCGCTTGGCGATC ((((((...))))))	-41.3	68.8
ATCTGGAAACAGAT (((((....)))))	-18.3	39.1
GCGAGCGAAAGCTGCGC ((((((....))).)))	-21.8	68.9
GCGCTGCGAAAGCACCGC (((.(((....))).)))	-46.8	53.9
GTCACTGAAAAGTGAC ((((((....))))))	-33.2	63.3
GAGCTAGGAAACTAACTC (((.(((....))).)))	-19.9	30.4
GGCTGTGGAAACACGGTC (.(.(((....))).).)	-28.1	44.4
GCGGACGAAAGTCGCCGC ((((((....)))..)))	-18.1	52.4
GGCAGTGGAAACATTGCC ((((.((....)).))))	-41.3	52.2
GCCATGCGAAAGCTCGGC (((..((....))..)))	-23.6	52.5
GTCTCCGGAAACGGGGAC (((.(((....))).)))	-41.1	57.7
GCGTAACACGC ((((...))))	-20.9	55.7
TAACTGAAAAGTTA (((((....)))))	-9.74	29.4

Sequence	folding enthalpy [1] [kcal/mol]	Tm [2] [°C]
GGAGTAGGAAACTACTTC (.(((((....))))).)	-29.2	44.4
GAGCCGGGAAACCGACCC (.(.(((....))).).)	-13.9	30.1
GCCACCGGAAACGGCGAC (.(.(((....))).).)	-14.2	34.7
GACGAACGAAAGTTTGTC (((.(((....))).)))	-43.7	54.2
GATCTCTGTCGAGATC ((((((....))))))	-37.4	51.8
GTACGCGAAAGCGGCTAC ((((((....)))..)))	-10.4	42.1
GTCTTCGGAAACGAAGGC (.(((((....))))).)	-32.9	53.8
GACTGCGAAAGCACAGTC ((((((....)))..)))	-13.2	44.5
GCGGCCATCCGC ((((....))))	-18.5	60
CGGGCGGAAACGCACCCG ((((((....)))..)))	-13.1	48.8
GCCGTGCGAAAGCTCCGC ((.(.((....)).).))	-11.2	40.4
GGGTTTCGAAAGAACCC (((.(((....))))))	-38	51.2
GTTTAGGAAACTAAAC ((((((....))))))	-30.6	44.7
GACTCCGGAAACGGAATC ((.((((....)))).))	-19.1	36.4
CGGGCGGAAACGCCTCCG ((((((....)))..)))	-8.08	36.1
GATCATATGAATGATC ((((((....))))))	-31.7	45.7
GATCAGGTTCCTGATC ((((((....))))))	-47.5	53.7
GTGGAGTCGAAAGACCAC (((..(((....))))))	-20.6	44.9
CCTAGGAAACTAGG (((((....)))))	-25.4	41.2
GATCCTAATGAGGATC ((((((....))))))	-34.1	50.5
GCCCAGCGAAAGCTGAGC ((.((((....)))).))	-15.2	63.3
GCAACGCGAAAGCGCAGC ((..(((....)))..))	-11.7	48.1
GGATCTGGAAACAGACCC ((.((((....)))).))	-32.2	42
